Screening results (PubChem)
APJ ag: activates the human apelin receptor APJ. P35414. CHO-K1 APJ PathHunter beta-arrestin, luminescence; 0% DMSO wells, 100% apelin. activation, % at 20 µM. hit rate 0.11% among 330,000. AID 2520;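 active = activation more than six SD over the plate average, tested at 20 µM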;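 also: 0% = DMSO alone and 100% = apelin-13 at 10 nM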
Target sequence (P35414 whole entry, looked up): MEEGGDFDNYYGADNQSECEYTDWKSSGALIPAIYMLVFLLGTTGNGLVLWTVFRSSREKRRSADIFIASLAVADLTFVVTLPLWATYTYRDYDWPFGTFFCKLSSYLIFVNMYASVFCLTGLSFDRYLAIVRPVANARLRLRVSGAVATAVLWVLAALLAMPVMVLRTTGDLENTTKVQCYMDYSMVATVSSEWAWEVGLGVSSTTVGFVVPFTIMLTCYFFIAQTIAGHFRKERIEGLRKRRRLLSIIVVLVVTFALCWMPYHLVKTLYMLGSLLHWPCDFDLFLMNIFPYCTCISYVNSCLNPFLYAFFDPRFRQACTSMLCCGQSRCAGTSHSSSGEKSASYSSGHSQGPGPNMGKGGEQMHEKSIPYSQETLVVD
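Test system – PathHunter CHO-K1 APJ (AGTRL-1) beta-arrestin reporter cells · Input – 1000 cells/well · Compound – single test compound dose, 20 µM final, 1% DMSO · Times – compound stimulation 90 min at 25 °C, detection 60 min · Technique – beta-gal luminescence · Read-out basis – APJ–arrestin association signal · Control set – negative DMSO alone, positive Apelin-13 at 10 nM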
CXCR6 inh: blocks human CXCR6 beta-arrestin recruitment. O00574. CHO-K1 PathHunter CXCR6 beta-arrestin, luminescence. inhibition, % at 20 µM. hit rate 0.36% among 360,000. AID 602244; in the data active = inhibition above about 34%, passing the limit was not always enough;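 also: antagonist mode with CXCL16 agonist at 10 nM final; 0% = 10 nM CXCL16 with DMSO and 100% = unstimulated wells without agonist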
EBI2 antag: EBI2 (human) antagonism; EBI2 beta-arrestin recruitment, luminescence, 7a,25-OHC stimulated; P32249; inhibition, % at 5 µM; hit rate 0.81% among 360,000; in the data active = inhibition above about 38%;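 also: enzyme fragment complementation signal reports receptor beta-arrestin coupling in cells; 0% = agonist plus DMSO wells and 100% = wells without agonist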
APJ antagonist: APJ receptor antagonism; hit rate 0.32% among 330,000; inhibition, % at 20 µM; CHO-K1 APJ beta-arrestin complementation, luminescence;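 active = inhibition above about 40% at 20 µM, limit read from the data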;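 also: cells challenged with 10 nM apelin-13 agonist together with compound; plate controls were apelin-13 plus DMSO wells for no effect and DMSO wells lacking apelin-13 for full effect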
CCR6 antag: CCR6 (human) receptor antagonism; P51684; CHO-K1 CCR6 PathHunter beta-arrestin, luminescence, CCL20-stimulated; inhibition, % at 20 µM; hit rate 0.49% among 340,000;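 active = compounds whose inhibition of the agonist-driven luminescence signal at 20 µM reaches about 50%, limit read from the data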;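 also: cells stimulated with CCL20 at 14 nM final; plate controls were DMSO with CCL20 for no effect and DMSO without agonist for full effect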
HTR2A ag: activates the mouse 5-HT2A serotonin receptor; activation, % at 7.6 µM; hit rate 0.66% among 360,000; P35363; CHO-K1 mHTR2A beta-arrestin complementation, luminescence; percent of 30 µM serotonin response;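 active = activation above a run cutoff, the mean activation of all tested compounds plus 3 SD, cut at about 14% in these data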;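 also: 0% = plate median of compound wells and 100% = 30 µM serotonin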
APJ antag confirm: confirmation of human APJ apelin receptor antagonists | shares compounds with APJ antagonist | APJ beta-arrestin recruitment, luminescence, antagonist mode | inhibition, % at 20 µM | hit rate 66% among 950; in the data active = inhibition above about 50%
CXCR6 antag conf: confirmation of human CXCR6 receptor antagonists; shares compounds with CXCR6 inh; CHO-K1 CXCR6 PathHunter beta-arrestin, luminescence; inhibition, % at 20 µM; hit rate 65% among 700; AID 602409;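 active = mean inhibition over four retests above 40%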;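 also: receptor stimulated with 10 nM CXCL16 agonist; beta-galactosidase fragment complementation upon beta-arrestin recruitment to receptor; plate controls were CXCL16 plus DMSO for no effect and DMSO without CXCL16 for full effect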
MOR ag counter: counter-screen for mouse HTR2A agonists: human mu opioid receptor agonists. shares compounds with HTR2A ag. hit rate 5.3% among 2,300. U2OS OPRM1 beta-arrestin PathHunter, luminescence; DMSO 0%, DAMGO 9.3 µM 100%. activation, % at 9.3 µM;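 active = mean activation above the mean of DMSO-only wells plus 3 SD, cut at about 0.5% in these data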
HTR2A ag conf: confirmation of mouse HTR2A serotonin receptor agonists | shares compounds with HTR2A ag | CHO-K1 PathHunter beta-arrestin recruitment, luminescence; DMSO 0%, 30 µM serotonin 100% | activation, % at 7.6 µM | hit rate 19% among 2,300;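 active = mean activation across triplicates above the hit threshold derived in the original primary screen, cut at about 15% in these data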
An asterisk follows results filed as active; nt = not tested or not shown. Most compounds without a hit are left out; they make up all but 2.1% or so of the library.

SMILES	APJ ag	CXCR6 inh	EBI2 antag	APJ antagonist	CCR6 antag	HTR2A ag	APJ antag confirm	others
CCCCCSc1cc(OC)c(CCNC)cc1OC	-1	3	-11	17	0	15*	nt	MOR ag counter=0;HTR2A ag conf=6
CC1CCCN(CC(=O)c2ccc(Cl)c(Cl)c2)C1 (stereo not given)	-15	66*	16	122*	101*	-3	158*
CCn1c(O)c(N=Nc2cccc(S(=O)(=O)N3CCOCC3)c2)c(=O)n(CC)c1=S	-5	3	12	20	24	-1	nt
CC(=O)OC(C)(C)/C=C/C(=O)C(C)(O)C1[C@H](O)C[C@@]2(C)C3CC=C4C(CC[C@@H](O)C4(C)C)[C@]3(CO)C(=O)C[C@]12C (stereo not given in full)	0	7	-77	12	20	25*	nt	MOR ag counter=0;HTR2A ag conf=4
COc1ccc(C)cc1NC1=NC(C)(C)CS1	-1	1	-10	-9	-1	-3	nt
CNCCc1ccc(O)c(O)c1	-3	7	-2	11	15	28*	nt	MOR ag counter=0;HTR2A ag conf=161*
CCCCOCCCn1c(N)c(C(=O)OCCOC)c2nc3ccccc3nc21	-20	14	5	59*	1	-6	-13
Brc1ccc(C2N3CCCN23)cc1 (stereo not given)	1	2	-11	11	1	1	nt
CCn1c(O)c(N=Nc2ccc(S(=O)(=O)N3CCOCC3)cc2)c(=O)n(CC)c1=S	-5	23	18	56*	29	0	55*
CCCCn1c(N)c(C(=O)NCc2cccs2)c2nc3ccccc3nc21	-9	1	15	49*	6	-4	6
C=CCN1CCc2cccc3c2[C@H]1Cc1ccc(O)c(O)c1-3	2	-18	-1	-29	1	55*	nt	MOR ag counter=1.2*;HTR2A ag conf=167*
CCOC(=O)[C@]12Cc3cc(C)ccc3[C@H]1N(C(C)C)C(=O)c1ccccc12	nt	6	-20	nt	nt	2	nt
O=[N+]([O-])c1ccc(NCCO)c2ncccc12	1	2	5	-12	22	-5	nt
O=[N+]([O-])c1c(Cl)c(Cl)c(Cl)c(Cl)c1Cl	nt	-17	-19	nt	-11	5	nt
O=C(CCNC(=O)N1C[C@H]2C[C@@H](C1)c1cccc(=O)n1C2)Nc1cccc(Cl)c1	-5	-1	-4	-10	-5	3	nt
CC(C)CCn1c(N)c(C(=O)OCC2CCCO2)c2nc3ccccc3nc21 (stereo not given)	-4	23	7	50*	14	9	53*
Nc1cc(N2CCNCC2)ccc1[N+](=O)[O-]	1	0	2	3	6	42*	nt	MOR ag counter=0;HTR2A ag conf=28*
CCCCn1c(N)c(C(=O)OCCOC)c2nc3ccccc3nc21	-9	7	8	31	19	2	nt
Oc1ccc(-[n+]2c(-c3ccccc3)cc(-c3ccccc3)cc2-c2ccccc2)cc1	10	-16	-4	-32	-28	21*	nt	MOR ag counter=0.5*;HTR2A ag conf=16*
C=C1C(=O)O[C@@H]2C[C@@H](C)[C@@H]3C=CC(=O)[C@@]3(C)[C@@H](O)[C@H]12	-9	31	57*	47*	45	8	69*
CCCCn1c(NS(=O)(=O)c2ccc(C)cc2)c(C(=O)OCC)c2nc3ccccc3nc21	-14	-3	4	65*	59*	1	-4
C[C@@]12N[C@@H](Cc3ccccc31)c1ccccc12	6	-1	8	9	0	3	nt
Cc1c(N=Nc2c(O)[nH]c(=S)[nH]c2=O)c(=O)n(-c2ccccc2)n1C	1	52*	13	14	44	-13	nt	CXCR6 antag conf=52*
CCOc1ccc(NC2=NCCCS2)cc1	2	0	-3	7	0	3	nt
COC1=CC2C3Cc4ccc(OC)c(O)c4C2(CCN3C)CC1=O (stereo not given)	nt	4	1	nt	-4	-3	nt
SMILES	APJ ag	CXCR6 inh	EBI2 antag	APJ antagonist	CCR6 antag	HTR2A ag	APJ antag confirm	others
Nc1cc(Cl)c2nonc2c1[N+](=O)[O-]	nt	46*	39	nt	46	5	nt	CXCR6 antag conf=58*
CCCCCn1c(N)c(C(=O)NCc2cccs2)c2nc3ccccc3nc21	-7	nt	nt	45*	12	nt	47
CCCCn1c(NC(=O)c2ccco2)c(C(=O)OCC)c2nc3ccccc3nc21	-22	21	18	64*	58*	-5	55*
Fc1ccc(CCNCc2ccc(Br)cc2)cc1	-2	-5	4	13	11	-4	nt
CCN1/C(=C\C=C\C2=[N+](CC)c3ccccc3C2(C)C)C(C)(C)c2ccccc21	-18	63*	6	54*	61*	-8	106*
CC=C(C)C1(CCC)C(=O)NC(=S)NC1=O	nt	0	7	nt	10	6	nt
COc1ccc(CCNCc2ccc(F)cc2)cc1OC	3	-11	1	2	2	-1	nt
CCCCn1c(N)c(C(=O)OCC2CCCO2)c2nc3ccccc3nc21 (stereo not given)	-5	2	2	19	11	2	nt
S=C1NCCN1	-4	-4	-3	5	20	0	nt
COc1c2c(cc3c1OCO3)CCN(C)C2	-4	2	0	-3	-5	18*	nt	MOR ag counter=-1;HTR2A ag conf=53*
O=C1c2ccccc2-n2nnc(-c3ccccc3)c2C2c3cc(Br)ccc3CCN12 (stereo not given)	nt	-10	-8	nt	nt	16*	nt	MOR ag counter=0;HTR2A ag conf=0
CC12CCCCC1=NC(c1ccc(Br)cc1)N2O (stereo not given)	-12	34	-6	51*	55*	2	39
CN1CCN(c2ccc([N+](=O)[O-])c(N)c2)CC1	-2	0	-1	-5	8	-4	nt
